S100A4 MyoIIA = inhibitors of human S100A4 binding to myosin IIA peptide | S100A4/TAMRA-MyoIIA peptide fluorescence polarization | 360,000 compounds, 0.14% hits | inhibition, % at 10.7 µM;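 active = mean inhibition of at least 70% across replicates, with every replicate also reaching that level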
Target sequence (P26447 whole entry, looked up): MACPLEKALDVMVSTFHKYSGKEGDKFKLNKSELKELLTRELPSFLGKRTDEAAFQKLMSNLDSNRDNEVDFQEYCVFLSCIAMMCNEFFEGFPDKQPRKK
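assay system = human S100A4 monomer with TAMRA-labelled myosin IIA peptide | also added = labelled myosin peptide probe, 5 nM | incubation = 5 min between mix addition and reading | control set = DMSO and TFP controls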
INS-1E GSIS act = GLuc luminescence reporter in INS-1E cells, primary screen for activators of glucose-dependent secretion of insulin. INS-1E GLuc reporter insulin secretion, 2-3 h. activation, % at 16.6 µM. 370,000 compounds, 0.61% hits. AID 743287;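 active = lowest replicate activation of at least 40%, so every replicate reaches that level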;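 note: 0% = median of neutral control wells and 100% = median of IBMX positive control wells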
RAD52 inh = inhibitors of human RAD52 DNA annealing; P43351; recombinant RAD52 DNA annealing, FRET fluorescence; inhibition, % at 18.7 µM; 360,000 compounds, 0.46% hits;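 active = every replicate showing at least 50% inhibition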
Target sequence (P43351 whole entry, looked up): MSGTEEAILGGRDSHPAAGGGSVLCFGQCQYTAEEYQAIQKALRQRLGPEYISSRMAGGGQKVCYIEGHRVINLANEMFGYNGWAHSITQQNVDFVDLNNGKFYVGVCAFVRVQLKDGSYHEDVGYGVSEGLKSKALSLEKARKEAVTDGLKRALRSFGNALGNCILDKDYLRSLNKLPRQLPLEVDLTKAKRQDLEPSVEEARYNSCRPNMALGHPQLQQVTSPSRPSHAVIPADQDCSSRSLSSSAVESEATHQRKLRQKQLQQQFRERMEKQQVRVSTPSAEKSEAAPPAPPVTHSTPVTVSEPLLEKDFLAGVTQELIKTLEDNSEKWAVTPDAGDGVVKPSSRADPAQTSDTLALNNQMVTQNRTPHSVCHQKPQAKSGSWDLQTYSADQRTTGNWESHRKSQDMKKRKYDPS
ERAP1 HTS inh = blocks human ERAP1 aminopeptidase activity; Q9NZ08; recombinant ERAP1, Leu-AMC fluorescence, 60 min; inhibition, % at 10.7 µM; 340,000 compounds, 0.15% hits; AID 652197;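 active = mean replicate inhibition of at least 30%, or all replicates individually reaching that 30% level; inactive = mean below 30% and not every replicate reaching it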;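 note: 0% = neutral control wells and 100% = L-leucinethiol positive control wells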
MLL AF4-AF9 inh = blocks AF4 peptide binding to human AF9 | P42568 | AlphaScreen, biotin-AF4 peptide binding to FLAG-AF9 | inhibition, % at 10 µM | 350,000 compounds, 0.47% hits | AID 651704;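 active = every replicate reaching a set inhibition limit, whatever the replicate mean, cut at about 25% in these data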;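 note: 0% = plate neutral control median and 100% = total signal loss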
Active calls of the source: *; · = not tested or not shown. Compounds with a hit are over-represented: about 1.5% of the library has one in this group of screens.

SMILES | S100A4 MyoIIA | INS-1E GSIS act | RAD52 inh | ERAP1 HTS inh | MLL AF4-AF9 inh
COc1ccc(NC(=O)N2CCCCN3[C@H](CO)[C@@H](c4ccc(C#Cc5ccccc5)cc4)[C@H]3C2)cc1 | 6.1 | · | 69.8* | -3.5 | 3.3
COc1ccc(N2CCN(c3ccc(NC(=O)C4CCCCC4)cc3C#N)CC2)cc1 | · | 51.4* | · | · | ·
N#C[C@@H]1[C@H](c2ccccc2-c2cccc(F)c2)[C@@H](CO)N1C(=O)C1CC1 | 77.4* | -4.0 | 2.2 | -1.9 | 1.4
O=C(O)CN1C(=O)S/C(=C\c2cccnc2)C1=O | -9.4 | 2.9 | -12.4 | -1.1 | -43.2
COC(=O)C[C@H]1CC[C@H]2[C@@H](COc3ccc(NC(=O)CN(C)C)cc3C(=O)N2C)O1 | · | 2.4 | · | · | ·
COc1ccc(NC(=O)Nc2cccc3c2O[C@@H](CN(C)Cc2ccc(C(F)(F)F)cc2)[C@@H](C)CN([C@@H](C)CO)C3=O)cc1 | 1.3 | -15.8 | 87.3* | -1.3 | 2.7
Fc1cccc(-c2nnn3c2nc(Cl)c2ccccc23)c1 | -1.3 | 44.8* | 11.4 | -1.0 | 0.4
CCOc1cc(/C=C/C(=O)Nc2ccc(C(=O)NCCN(CC)CC)cc2)ccc1OCC(C)C | -4.7 | 68.1* | 26.6 | 16.3 | 30.9*
C[C@H](CO)N1C[C@H](C)[C@@H](CN(C)C(=O)C2CCCCC2)Oc2ncc(C#CC3CCCC3)cc2C1=O | 3.5 | 5.0 | 21.0 | -5.3 | 3.1
C[C@@H]1CC=CCCNC(=O)[C@@H](C)N(C)C(=O)c2ccccc2O1 (mixture of isomers) | · | 17.3 | · | · | ·
CCOC(=O)CCCCC(=O)c1[nH]c(=O)[nH]c1CN1CCOCC1 | -1.1 | 5.7 | -12.4 | -1.8 | 85.0*
Oc1ccc(Nc2ccnc3cc(Cl)ccc23)cc1 | -0.1 | 7.3 | -4.2 | 0.5 | 0.9
CCN1[C@@H]2Cn3c(ccc(C4=CCCCC4)c3=O)[C@H]1[C@@H](C(=O)NC1Cc3ccccc3C1)[C@@H]2CO | 4.8 | -7.3 | -11.5 | 1.9 | 1.0
CC1=[N+](C)c2ccc3ccccc3c2C1(C)C | 144.9* | -3.5 | -27.7 | 2.7 | 22.7
O=C(NC1CCCC1)[C@H]1N[C@H]2c3ccc(-c4cccc(F)c4)c(=O)n3C[C@H]2[C@@H]1CO | -8.7 | -13.2 | 57.8* | 2.4 | -1.1
Cc1[nH]c2ccccc2c1/C=N/Nc1nc(Nc2ccccc2)nc(N2CCOCC2)n1 | · | -32.0 | · | · | ·
COc1ccc(CN2C[C@@H](O)COC[C@@H]3O[C@H](CC(=O)NCCN4CCCC4)CC[C@H]32)cc1 | · | -4.0 | · | · | ·
Cc1nc(Cc2ccccc2)sc1CC#N | -1.1 | 42.3* | -7.6 | 1.9 | -2.7
C[C@@H]1CCCCO[C@H](CN(C)Cc2ccc(Cl)c(Cl)c2)[C@@H](C)CN([C@@H](C)CO)C(=O)c2cc(N(C)C)ccc2O1 | 28.9 | -7.4 | -24.7 | 3.9 | 60.8*
COc1cc2c(cc1OC)C1=C(C#N)CCC(=NC(=O)c3ccco3)N1CC2 | 1.6 | 74.7* | -6.6 | -3.6 | -1.5
CCOc1ccc(Nc2nc(N)nc(CSC(=S)N3CCN(c4ccccc4)CC3)n2)cc1 | -1.0 | 5.6 | -14.5 | 4.9 | 35.4*
COc1ccc(CN(C)C[C@@H]2Oc3ccc(NS(=O)(=O)c4cccs4)cc3C(=O)N([C@@H](C)CO)C[C@@H]2C)cc1 | 19.8 | 1.8 | 7.6 | 2.5 | -0.8
O=S(=O)(c1cccc(F)c1)N1CC[C@H]2[C@H](CO)Nc3ccc(C#Cc4cccc(F)c4)cc3[C@H]21 | · | -8.1 | · | · | ·
O=C1N[C@H](Cc2ccccc2)COCc2cn(nn2)CC[C@@H]1Cc1ccc(Cl)cc1 | · | 2.8 | · | · | ·
C[C@@H]1CCCCO[C@@H](CN(C)Cc2ccc(Cl)c(Cl)c2)[C@H](C)CN([C@@H](C)CO)C(=O)c2cc(N(C)C)ccc2O1 | 0.4 | -2.7 | 2.2 | -3.0 | 40.2*
SMILES | S100A4 MyoIIA | INS-1E GSIS act | RAD52 inh | ERAP1 HTS inh | MLL AF4-AF9 inh
Cc1ccc(-c2ccnc3c(Cl)c(C)nn23)cc1 | -4.4 | 3.0 | -3.7 | 6.7 | 51.1*
COc1cc(CN2C[C@@H]3N[C@H](C2)C3c2ccc(-c3ccc(C#N)cc3)cc2)cc(OC)c1 (stereo not given in full) | · | -12.0 | · | · | ·
Cc1ccc(-c2ccc([C@H]3[C@@H](CO)N4C(=O)CN(C(=O)c5ccc(F)cc5)C[C@H]34)cc2)cc1 | · | -30.8 | · | · | ·
CCOC(=O)c1c(N)c(C#N)c2n1CCCC2 | · | 70.7* | · | · | ·
C[C@@H]1CN([C@@H](C)CO)C(=O)c2cc(NC(=O)c3ccccc3)ccc2O[C@@H](C)CCCCO[C@H]1CN(C)Cc1ccccc1 | · | -12.1 | · | · | ·
O=C1/C(=C\c2ccc(Cl)c(Cl)c2)CN(C(=O)CCN2CCOCC2)C/C1=C/c1ccc(Cl)c(Cl)c1 | 3.6 | 135.8* | -105.6 | 1.2 | 7.3
Cc1ccc(NC(=O)CN(C(=O)N2CCN(C)CC2)S(=O)(=O)c2ccc(C)cc2)cc1 | -1.1 | 44.6* | -5.0 | -3.9 | -0.6
Cc1ccc(-c2nnn(CC(=O)N3CCN(c4nc5ccccc5s4)CC3)n2)cc1 | · | 211.1* | · | · | ·
CNC[C@H]1Oc2c(NC(=O)Nc3ccc(C(F)(F)F)cc3)cccc2C(=O)N([C@@H](C)CO)C[C@H]1C | 93.3* | -7.1 | 26.1 | 0.1 | 5.0
Cc1ccc(NCc2nnc(SCC(=O)Nc3ncc(C)s3)n2Cc2ccco2)c(C)c1 | · | 156.3* | · | · | ·
O=C(C1CC1)N1CC(=O)N2[C@H](CO)[C@H](c3ccc(Br)cc3)[C@H]2C1 | 8.8 | 10.8 | -18.4 | 0.2 | -3.3
C/C=C/Cn1c(Br)nc2c1c(=O)[nH]c(=O)n2C | 0.1 | 64.9* | 13.1 | -1.7 | 0.3
Cc1cc(C)c2c(=O)n(CC(=O)N3CCC(N4CCCCC4)CC3)sc2n1 | -3.3 | · | 49.5 | 20.2 | -15.8
CN(C)CCCNC(=O)C[C@@H]1CC[C@@H]2[C@H](COC[C@@H](O)CN2CC2CCCCC2)O1 | 10.9 | 8.9 | 1.1 | 2.7 | -1.0
Cc1noc(C)c1S(=O)(=O)Nc1ccc2c(c1)C(=O)N([C@H](C)CO)C[C@@H](C)[C@H](CN(C)S(=O)(=O)c1ccc(F)cc1)OCCCC[C@@H](C)O2 | -21.2 | -13.3 | 58.6* | 1.1 | 0.7
Cn1c(=NC(=O)c2ccc(S(=O)(=O)N3CCCc4ccccc43)cc2)sc2cc(S(C)(=O)=O)ccc21 | · | -9.2 | · | · | ·

From PubChem BioAssay
